As a reminder, the IC50 is the midpoint of a concentration-inhibition curve. What is called solubility is the dissolved amount per volume that the medium holds. Read a low solubility as little dissolved substance.

Here are results for 13 compounds from ChEMBL document CHEMBL1833894, “The effect of a bromide leaving group on the properties of nitro analogs of the duocarmycins as hypoxia-activated prodrugs and phosphate pre-prodrugs for antitumor therapy” (Bioorg Med Chem, 2011).

For series [1], the system named is SiHa. Put plainly: Antitumor activity against human SiHa cells xenografted in CD1-Foxn1nu/nu nude mouse assessed as log10 clonogens/g tumor at 42 umol/kg, iv administered 5 mins after irradiated with gamma-15 Gy measured after 18 hrs (reference value: 5.34 +/- 0.04 to 5.73 +/- 0.15 no unit). It counts as functional. A general note: In xenograft studies the graft and the host belong to different species.

Series [2] deals with SiHa. The series can be described thus: Antitumor activity against human SiHa cells xenografted in CD1-Foxn1nu/nu nude mouse assessed as log10 clonogens/g tumor at 42 umol/kg, iv measured after 18 hrs (reference value: 7.15 +/- 0.01 to 7.62 +/- 0.2 no unit). It counts as functional.
Series [3] relates to SiHa. The series can be described thus: Antitumor activity against human SiHa cells xenografted in CD1-Foxn1nu/nu nude mouse assessed as hypoxic log10 cell kill at 42 umol/kg, iv administered 5 mins after irradiated with gamma-15 Gy measured after 18 hrs. It counts as functional. In a few lines: (§1)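 Male nude mice bearing subcutaneous SiHa tumours, from 10⁷ cultured cells, randomised at a mean diameter of 8–10 mm. Phosphate given iv in phosphate-buffered saline with 4 equiv sodium bicarbonate, 5 min after whole-body cobalt-60 15 Gy. Tumours excised 18 h later for clonogenic assay (log10 clonogens/g), 5 mice per group. Hypoxic log cell kill = radiation + drug versus radiation alone; ANOVA with Holm-Sidak.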

The test system of series [4] is SiHa. Put plainly: Cytotoxicity against human SiHa cells assessed as reduction in cell density compound treated for 4 hrs under hypoxic condition measured after 5 days by sulforhodamine B assay. The format is functional, cell-based. The procedure, abridged:
(§2)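 Log-phase monolayers exposed to drug for 4 h under aerobic (20% O₂) or anoxic (<20 ppm O₂) conditions, then stained with sulforhodamine B 5 days later. IC50 interpolated as the concentration cutting cell density to 50% of same-plate controls; mean of 3–6 experiments.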
For orientation: In SRB staining, fixed cells bind dye roughly in proportion to their protein.

Series [5] deals with HT-29. Put plainly: Cytotoxicity against human HT29 cells assessed as reduction in cell density compound treated for 4 hrs under oxic condition measured after 5 days by sulforhodamine B assay. It counts as functional, cell-based. In a few lines:
as §2

In series [6] the test system is HT-29. Put plainly: Ratio IC50 for human HT29 cells under oxic condition to IC50 for human HT29 cells under hypoxic condition. It counts as functional. The procedure, abridged:
(§3)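 Oxic IC50 divided by hypoxic IC50 (4 h exposure at 20% O₂ vs <20 ppm O₂, sulforhodamine B read-out 5 days later), taken as means of intraexperiment ratios over 2–6 experiments.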

Series [7] concerns HT-29. Put plainly: Cytotoxicity against human HT29 cells assessed as reduction in cell density compound treated for 4 hrs under hypoxic condition measured after 5 days by sulforhodamine B assay. The format is functional, cell-based. The procedure, abridged:
as §2

In series [8] the test system is SiHa. Put plainly: Ratio IC50 for human SiHa cells under oxic condition to IC50 for human SiHa cells under hypoxic condition. The format is functional. The procedure, abridged:
as §3

For series [9], the system named is SiHa. The series can be described thus: Cytotoxicity against human SiHa cells assessed as reduction in cell density compound treated for 4 hrs under oxic condition measured after 5 days by sulforhodamine B assay. It counts as functional, cell-based. The procedure, abridged: as §2
The subject of series [10] is HT-29. Put plainly: Cytotoxicity against human HT29 cells under oxic condition relative to hypoxic condition. It counts as functional. The procedure, abridged: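 Log-phase HT29 monolayers exposed to drug for 4 h under aerobic (20% O₂) or anoxic (<20 ppm O₂) conditions, then sulforhodamine B staining 5 days later. IC50 interpolated as the concentration cutting cell density to 50% of same-plate controls. Ratio = IC50(oxic)/IC50(hypoxic), taken as the mean of intraexperiment ratios over 2–6 experiments.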

Series [11] deals with SK-OV-3. Put plainly: Cytotoxicity against human SKOV3 cells under oxic condition relative to hypoxic condition. The format is functional.
Series [12] can be described thus: Aqueous solubility of the compound. It counts as physicochemical.
The subject of series [13] is SiHa. The series can be described thus: Antitumor activity against human SiHa cells xenografted in CD1-Foxn1nu/nu nude mouse assessed as log10 clonogens/g tumor at 30 umol/kg, iv measured after 18 hrs (reference value: 7.15 +/- 0.01 to 7.62 +/- 0.2 no unit). The format is functional.
In series [14] the test system is SiHa. Put plainly: Antitumor activity against human SiHa cells xenografted in CD1-Foxn1nu/nu nude mouse assessed as hypoxic log10 cell kill at 30 umol/kg, iv administered 5 mins after irradiated with gamma-15 Gy measured after 18 hrs. The format is functional. The procedure, abridged: as §1
Series [15] deals with SiHa. The series can be described thus: Antitumor activity against human SiHa cells xenografted in CD1-Foxn1nu/nu nude mouse assessed as log10 clonogens/g tumor at 30 umol/kg, iv administered 5 mins after irradiated with gamma-15 Gy measured after 18 hrs (reference value: 5.34 +/- 0.04 to 5.73 +/- 0.15 no unit). The format is functional.

In the case of `COc1ccc(/C=C/C(=O)N2CC(CBr)c3c2cc([N+](=O)[O-])c2cc(S(=O)(=O)NCCOP(=O)(O)O)ccc32)cc1` (configuration not stated), the Activity is 4.5 in series [1] and 7.07 in series [2]. For the same compound, the LCK in series [3] is 0.87.

On to `COc1cc2cc(C(=O)N3CC(CBr)c4c3cc([N+](=O)[O-])c3cc(S(=O)(=O)NCCO)ccc43)[nH]c2c(OC)c1OC` (configuration not stated), for which the IC50 in series [4] was 270 nM; in [5], 12.3 µM; in series [7] it was 1350 nM; in [9] it was 2610 nM. Moreover, the “Ratio IC50” value in series [6] and in series [8] was 10 each time.

Turning to `O=C(c1cc2cc(OCCN3CCOCC3)ccc2[nH]1)N1CC(CBr)c2c1cc([N+](=O)[O-])c1cc(S(=O)(=O)NCCOP(=O)(O)O)ccc21` (configuration not stated), the Activity was 2.6 in series [1] and 6.05 in series [2]. In addition, in series [3], the LCK was 2.8.

Turning to `CN(C)CCOc1ccc2[nH]c(C(=O)N3CC(CCl)c4c3cc([N+](=O)[O-])c3cc(S(=O)(=O)NCCO)ccc43)cc2c1` (configuration not stated), the IC50 in series [4] came out at 70 nM; in [5], 9.3 µM; in [7], 90 nM; in series [9], 2000 nM. In addition, the “Ratio IC50” value in series [6] was determined as 160; in series [8], 46.

Consider `COc1ccc(/C=C/C(=O)N2CC(CBr)c3c2cc([N+](=O)[O-])c2cc(S(=O)(=O)NCCO)ccc32)cc1` (configuration not stated), for which the IC50 was 120 nM in [4], 2.45 µM in series [5], < 100 nM in series [7] and 1440 nM in series [9]. Further, the “Ratio IC50” value in [6] is reported as >25; in [8] it was 17.

For the compound `COc1cc2cc(C(=O)N3CC(CBr)c4c3cc([N+](=O)[O-])c3cc(S(=O)(=O)NCCOP(=O)(O)O)ccc43)[nH]c2c(OC)c1OC` (configuration not stated), the Activity in series [1] is reported as 3.62; in series [2], 6.51. Moreover, in [3], the LCK is given as 1.84.

As for `CN(C)CCOc1ccc2[nH]c(C(=O)N3CC(CCl)c4c3cc([N+](=O)[O-])c3cc(S(N)(=O)=O)ccc43)cc2c1` (configuration not stated), the Ratio amounted to 330 in series [10] and 275 in series [11].

On to `O=C(c1cc2cc(OCCN3CCOCC3)ccc2[nH]1)N1CC(CBr)c2c1cc([N+](=O)[O-])c1cc(S(=O)(=O)NCCO)ccc21` (configuration not stated), for which the IC50 in series [4] came to 280 nM; in series [5], 22.4 µM; in series [7], 440 nM; in series [9], 11700 nM. Moreover, the figures for the “Ratio IC50” value in [6] and in series [8] were 52 and 43, respectively.

`CN(C)CCOc1ccc2[nH]c(C(=O)N3CC(CCl)c4c3cc([N+](=O)[O-])c3cc(S(=O)(=O)NCCOP(=O)(O)O)ccc43)cc2c1` (configuration not stated): the Activity in [1] was 3.9; in [2], 6.89. Also, in series [3], the LCK is on record as 1.83. Further, the solubility in [12] was > 2000 µM.

Take `COc1cc2cc(C(=O)N3CC(CCl)c4c3cc([N+](=O)[O-])c3cc(S(=O)(=O)NCCO)ccc43)[nH]c2c(OC)c1OC` (configuration not stated): the IC50 in series [4] was 3500 nM; in [5], 28 µM; in series [7], 11000 nM; in series [9], 13000 nM. For the same compound, the “Ratio IC50” value in series [6] was found to be 2.1; in series [8] it was 16.

`COc1cc2cc(C(=O)N3CC(CCl)c4c3cc([N+](=O)[O-])c3cc(S(=O)(=O)NCCOP(=O)(O)O)ccc43)[nH]c2c(OC)c1OC` (configuration not stated): the Activity is 4.96 in series [1] and 7.29 in [2]. Further, in series [3], the LCK is 0.55.

For `O=C(/C=C/c1ccc(OCCN2CCOCC2)cc1)N1CC(CBr)c2c1cc([N+](=O)[O-])c1cc(S(=O)(=O)NCCOP(=O)(O)O)ccc21` (configuration not stated), the Activity in [13] turned out to be 7.01; in series [15], 3.78. In [14], the LCK is on record as 1.56.

For the compound `O=C(/C=C/c1ccc(OCCN2CCOCC2)cc1)N1CC(CBr)c2c1cc([N+](=O)[O-])c1cc(S(=O)(=O)NCCO)ccc21` (configuration not stated), the IC50 in series [4] was 90 nM; in series [5], 11.2 µM; in series [7] it was 80 nM; in series [9], 2720 nM. Further, the “Ratio IC50” value is on record as 286 in [6] and 41 in series [8].
